Legend:
[1] = organism: Rattus norvegicus; experiment: Displacement of [3H]strychnine from glycine receptor in Wistar rat spinal cord synaptosomal membranes; type: cell membranes; conditions: Membrane
[2] = biological target: T1, Serotonin 3 (5-HT3) receptor (Rattus norvegicus, UniProt P35563+Q9JJ16); experiment: Displacement of [3H]granisetron from 5HT3 receptor in Wistar rat cerebral cortex synaptosomal membranes; type: cell membranes, Membrane
T1 sequence (P35563 whole entry): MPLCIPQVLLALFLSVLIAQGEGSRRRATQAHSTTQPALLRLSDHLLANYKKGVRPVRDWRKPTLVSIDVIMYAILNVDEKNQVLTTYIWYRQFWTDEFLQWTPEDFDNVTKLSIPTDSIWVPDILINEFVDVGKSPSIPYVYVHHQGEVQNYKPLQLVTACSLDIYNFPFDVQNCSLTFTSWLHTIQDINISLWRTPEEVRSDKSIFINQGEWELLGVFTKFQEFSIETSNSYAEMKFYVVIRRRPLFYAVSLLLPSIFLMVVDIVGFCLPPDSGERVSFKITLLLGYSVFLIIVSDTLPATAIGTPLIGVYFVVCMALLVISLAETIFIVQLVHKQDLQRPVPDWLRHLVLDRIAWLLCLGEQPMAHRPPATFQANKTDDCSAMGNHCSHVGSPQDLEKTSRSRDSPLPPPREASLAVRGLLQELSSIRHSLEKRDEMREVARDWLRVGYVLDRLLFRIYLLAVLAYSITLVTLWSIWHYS
T1 sequence (Q9JJ16 whole entry): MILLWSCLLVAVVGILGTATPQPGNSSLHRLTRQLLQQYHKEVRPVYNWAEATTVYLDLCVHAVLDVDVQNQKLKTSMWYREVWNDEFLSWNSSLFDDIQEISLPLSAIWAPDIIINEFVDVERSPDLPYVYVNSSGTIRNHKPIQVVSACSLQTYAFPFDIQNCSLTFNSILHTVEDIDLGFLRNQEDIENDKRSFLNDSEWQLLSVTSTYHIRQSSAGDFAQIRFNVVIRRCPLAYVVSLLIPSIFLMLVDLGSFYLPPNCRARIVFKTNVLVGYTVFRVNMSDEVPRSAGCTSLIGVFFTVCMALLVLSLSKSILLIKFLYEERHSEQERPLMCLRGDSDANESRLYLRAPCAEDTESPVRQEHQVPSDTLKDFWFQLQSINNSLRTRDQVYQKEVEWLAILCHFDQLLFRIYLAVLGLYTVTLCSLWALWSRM
Outline: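 Male Wistar rat cerebral cortex plus hippocampus synaptosomal membranes, in 10 mM HEPES with 140 mM NaCl (pH 7.5). Incubated with 0.3 nM [3H]granisetron and varied tropeine concentrations for 2.5 h on ice. Nonspecific binding defined with 10 µM granisetron. Duplicate aliquots filtered on PEI-presoaked GF/B filters. Displacement curves fitted with variable slopes; 3-6 experiments.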

[3] = biological target: Serotonin 3 (5-HT3) receptor (Rattus norvegicus) (UniProt P35563+Q9JJ16); experiment: Selectivity for glycine receptor measured as KA over 5HT3 receptor measured as IC50 in Wistar rat synaptosomal membranes; type: cell membranes

Row | SMILES | -Log KA [1] | IC50 [2] | Selectivity ratio [3]
1 | CN1[C@@H]2CC[C@H]1C[C@@H](OC(=O)c1cc(Cl)cc(Cl)c1)C2 | 5.99 |  | 
2 | O=C(O[C@H]1C[C@H]2CC[C@@H](C1)N2)c1ccccc1 (stereo in doubt; 4a) [listing 1 of 2 here] |  | 1.56 µM | 
3 | CN1[C@@H]2CC[C@H]1C[C@H](OC(=O)c1ccccc1)C2 (stereo in doubt; 7) [listing 1 of 2 here] | 5.77 |  | 0.3
4 | CC1(C)Cc2cc(Cl)cc(C(=O)O[C@H]3C[C@H]4CC[C@@H](C3)N4)c2O1 | 7.74 | 0.0562 µM | 3.37
5 | CN1[C@@H]2CC[C@H]1C[C@H](OC(=O)c1cccc([N+](=O)[O-])c1)C2 | 5.84 |  | 
6 | CN1[C@@H]2CC[C@H]1C[C@@H](NC(=O)c1cc(Cl)cc3c1OC(C)(C)C3)C2 | 6.57 |  | 
7 | O=C(O[C@H]1C[C@H]2CC[C@@H](C1)N2)c1ccccc1 (stereo in doubt; 4a) [listing 2 of 2 here] | 7.98 |  | 161
8 | CCN1[C@@H]2CC[C@H]1C[C@@H](OC(=O)c1ccccc1)C2 | 6.14 | 0.716 µM | 0.98
9 | CN1[C@@H]2CC[C@H]1C[C@H](OC(=O)c1cccc(Cl)c1)C2 | 6.31 | 0.0679 µM | 0.15
10 | O=C(O[C@H]1C[C@H]2CC[C@@H](C1)N2)c1ccccc1 (stereo in doubt; 8) [listing 1 of 2 here] | 5.96 |  | 0.98
11 | COc1cc(C(=O)O[C@@H]2C[C@H]3CC[C@@H](C2)N3C)cc(OC)c1OC | 5.97 | 0.231 µM | 0.23
12 | CN1[C@@H]2CC[C@H]1C[C@H](OC(=O)c1ccccc1)C2 (stereo in doubt; 2a) [listing 1 of 2 here] | 6.39 |  | 0.78
13 | COc1cccc(C(=O)O[C@@H]2C[C@H]3CC[C@@H](C2)N3)c1 | 8.11 | 0.262 µM | 33.5
14 | O=C(O[C@@H]1C[C@H]2CC[C@@H](C1)N2)c1cccc(Cl)c1 | 7.65 | 0.692 µM | 33.7
15 | Nc1cccc(C(=O)O[C@@H]2C[C@H]3CC[C@@H](C2)N3)c1 | 7.23 | 0.577 µM | 10.3
16 | CCc1ccc(C(=O)O[C@@H]2C[C@H]3CC[C@@H](C2)N3C)cc1 | 5.34 | 0.182 µM | 0.04
17 | CN1[C@@H]2CC[C@H]1C[C@H](OC(=O)c1ccc(C(C)(C)C)cc1)C2 | 4.53 |  | 
18 | CN1[C@@H]2CC[C@H]1C[C@H](NC(=O)c1ccccc1)C2 | 4.8 |  | 
19 | CN1[C@@H]2CC[C@H]1C[C@H](OC(=O)c1ccc([N+](=O)[O-])cc1)C2 | 5.29 | 1.05 µM | 0.2
20 | CN1[C@@H]2CC[C@H]1C[C@H](OC(=O)c1ccccc1)C2 (stereo in doubt; 7) [listing 2 of 2 here] |  | 0.499 µM | 
21 | CN1[C@@H]2CC[C@H]1C[C@@H](OC(=O)c1cc(Cl)cc3c1OC(C)(C)C3)C2 | 6.63 | 0.00718 µM | 0.03
22 | CN1[C@@H]2CC[C@H]1C[C@H](OC(=O)c1ccccc1)C2 (stereo in doubt; 2a) [listing 2 of 2 here] |  | 0.299 µM | 
23 | COc1cccc(C(=O)O[C@@H]2C[C@H]3CC[C@@H](C2)N3C)c1 | 7.08 | 0.071 µM | 0.87
24 | O=C(O[C@H]1C[C@H]2CC[C@@H](C1)N2)c1ccccc1 (stereo in doubt; 8) [listing 2 of 2 here] |  | 1 µM | 

— ChEMBL document CHEMBL1149260, “Synthesis of tropeines and allosteric modulation of ionotropic glycine receptors” (J Med Chem, 2004)
